# Screening results as filed in PubChem.
# Beta2AR agonist: agonists of human beta-2 adrenergic receptor inducing internalization; 340,000 tested, 0.43% active; Am2.2-beta2AR cells, FAP receptor internalization, flow cytometry; response, % (test concentration not listed);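 active = response above a set limit, near 3 SD of response in nonfluorescent compounds, cut at about 42% in these data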
# Target sequence (P07550 whole entry, looked up): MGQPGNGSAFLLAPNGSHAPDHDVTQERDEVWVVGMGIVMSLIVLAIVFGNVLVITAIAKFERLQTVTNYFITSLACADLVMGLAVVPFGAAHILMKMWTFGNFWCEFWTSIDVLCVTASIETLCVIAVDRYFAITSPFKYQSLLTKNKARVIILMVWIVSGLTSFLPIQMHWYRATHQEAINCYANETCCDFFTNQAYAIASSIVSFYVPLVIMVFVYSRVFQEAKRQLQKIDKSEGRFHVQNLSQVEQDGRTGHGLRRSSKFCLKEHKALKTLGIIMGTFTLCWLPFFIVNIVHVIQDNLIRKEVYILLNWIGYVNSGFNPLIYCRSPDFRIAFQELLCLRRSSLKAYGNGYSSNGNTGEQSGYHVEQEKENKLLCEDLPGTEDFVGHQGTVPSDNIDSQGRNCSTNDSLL
# Granule exo inh: blocks lytic granule exocytosis. TALL-104 LAMP-1 surface exposure, flow cytometry; cells stimulated with thapsigargin and PMA. inhibition, % at 10 µM. 360,000 tested, 0.66% active;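 active = inhibition above about 55%, limit read from the data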
# rCAG RNA binder: binds r(CAG) RNA repeats. r(CAG) RNA repeat, TO-PRO-1 dye displacement fluorescence. inhibition, % at 3 µM. 370,000 tested, 1.3% active;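 active = inhibition above the plate cutoff, the mean of all test compounds on that plate plus 3 SD, cut at about 35% in these data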;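 also: 0% = DMSO alone and 100% = 100 µM mitoxantrone as full dye displacement; higher means more dye released from RNA so lower well fluorescence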
# T cell modulator: modulates CD8 T cell binding to vesicles; 2C CD8+ T cell-vesicle binding, flow cytometry; stronger effect = lower value; response (vesicle binding), % at 7 µM; 330,000 tested, 0.068% active;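 active = response, share of CD8 T cells binding vesicles, and their 90th percentile fluorescence all below set limits, cut at about 80% in these data, passing the limit was not always enough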;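 also: values below 100% mean blocked vesicle binding to the CD8+ T cells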
#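 Also added: QL9-peptide-loaded Drosophila micro-vesicles bearing Ld, ICAM-1 and B7-1; Test system: purified 2C TCR transgenic mouse naive CD8+ T cells; Measured by: cytometric PE anti-B7-1 and Alexa647 anti-CD8 signals after 1% paraformaldehyde fixation; Timing: binding step 1.5 h, 37 °C, antibody labelling 20 min, ice.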
# V-ATPase pH: yeast V-ATPase proton transport regulation by pHLuorin | S. cerevisiae, pHLuorin cytosolic pH fluorescence | response, % at 10 µM | 350,000 tested, 0.37% active | AID 504577; in the data active = response mostly above about 7.3%, no sharp cut-off; inactive = mostly below about 5.4%; also: actives read high
# MPTP block: inhibitors of mitochondrial permeability transition pore; 360,000 tested, 1.4% active; AID 602449; inhibition, % at 10 µM; isolated mouse mitochondria, Ca2+ swelling absorbance, 30 min;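 active = inhibition of 50% or more, scaled per plate between neutral and stimulator controls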;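 also: 0% = DMSO wells given calcium and 100% = 1 mM EGTA wells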
# MPTP counter: membrane potential counter-screen of mitochondrial pore inhibitors. AID 624504. shares compounds with MPTP block. 5,000 tested, 78% active. isolated mitochondria, Rhodamine 123 fluorescence. inhibition, % at 10 µM; in the data active = inhibition above about 22%;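 also: 0% = DMSO vehicle and 100% = positive control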
# * = called active by the depositor; i = inactive; / = no result given. Compounds with a hit are over-represented: about 3.8% of the library has one in this group of screens.
SMILES,Beta2AR agonist,Granule exo inh,rCAG RNA binder,T cell modulator,V-ATPase pH,MPTP block,MPTP counter
Cc1ccc(NC(=S)NCc2ccccc2)cc1[N+](=O)[O-],2,19,10,275,4,99*,91*
O=C(Nc1ccc(Cl)cc1)Nc1cnccn1,-2,-8,3,247,1,53*,70*
Cc1ccccc1C(=O)Nc1scc(-c2ccc(Br)cc2)c1C(=O)O,0,11,9,302,4,11,/
COc1ccc(S[C@]2(C(=O)N3CCOCC3)CC(=O)N(c3ccc(Cl)cc3)[C@@H]2c2ccc(OC)cc2)cc1,/,/,11,/,/,/,/
O=C(NC1CCCCC1)c1sc(=S)n2c1[nH]c(=O)c1ccccc12,8,3,22,401,3,90*,92*
COC(=O)C1CN(Cc2cn(Cc3ccc(F)cc3)nn2)CCS(=O)(=O)N1Cc1ccc(OC)cc1 (configuration not stated),/,/,-1,/,/,/,/
COc1ccc(CNC(=O)Cc2nn(C)c(=O)c3ccccc23)cc1,0,1,0,198,3,61*,51*
CC(C)CNC(=S)N1CCC(c2nc(-c3ccc(F)cc3)no2)CC1,-1,7,-5,310,3,95*,94*
CC(C)(C)c1ccc(-n2nc(C(N)=O)c(O)cc2=O)cc1,-2,0,6,180,-5,0,/
CCCC(=O)N1CCN(c2ccc(NC(=S)NC(=O)c3cccc(C)c3)cc2)CC1,-2,5,-1,503,-2,77*,56*
O=C(N[C@H](C(=O)N1CCC[C@H]1C(=O)NCCc1ccccc1Cl)c1ccccc1)c1ccco1,/,/,-1,/,/,/,/
CN(CCOC(=O)CCCc1ccccc1)C1CN(Cc2cn(Cc3ccccc3F)nn2)S(=O)(=O)C1 (configuration not stated),/,/,2,/,/,/,/
CCCOC(=O)c1cccc(Nc2nc(-c3cccnc3)nc3ccccc23)c1,1,12,6,162,0,66*,73*
CN(Cc1ccco1)C(=O)CN1C(=O)C2(OCCCO2)c2ccccc21,/,/,3,/,/,/,/
c1cnc(SCC2CCCCC2)c(-c2nc3ccccc3[nH]2)c1,/,/,0,/,/,/,/
Cc1ccc(S(=O)(=O)NNC(=O)Nc2ccc(Cl)c(Cl)c2)cc1,-5,1,9,100,-1,86*,97*
Cc1cc(N/N=C/c2c(O)ccc3ccccc23)nc(-c2ccccc2O)n1,9,96*,16,64,5,66*,52*
Cc1c(Cl)c([N+](=O)[O-])nn1CCCC(=O)Nc1cc(Oc2ccccc2)cc([N+](=O)[O-])c1,7,10,-1,238,4,85*,83*
CC(=O)C1=C(C)N(Cc2ccc(F)cc2)C(=S)NC1c1ccc(Cl)cc1 (configuration not stated),/,/,2,/,/,/,/
Cc1nc(-c2ccc(S(=O)(=O)Nc3cccc(S(N)(=O)=O)c3)s2)cs1,3,6,5,297,7,13,/
COc1cccc(C(=O)Nc2ccc(Cl)c(C(F)(F)F)c2)c1,0,5,8,215,-3,99*,89*
CC1CCc2sc(C(=O)NCc3ccc(F)cc3)cc2C1 (configuration not stated),-8,0,-3,430,-3,58*,62*
Cc1ccc(NC(=O)CSc2nnc(-c3cc(-c4ccc(Cl)cc4)n[nH]3)n2N)cc1,/,/,6,/,/,/,/
O=C(Nc1ccc([N+](=O)[O-])cc1)C1CC1(c1ccccc1)c1ccccc1 (configuration not stated),5,4,1,331,2,92*,87*
COc1ccc(C(=O)OCCN2CCN(C3CN(Cc4cn(Cc5cccc(F)c5)nn4)S(=O)(=O)C3)CC2)cc1OC (configuration not stated),/,/,5,/,/,/,/
Cc1ncoc1C(=O)NC1CCCc2c1cnn2-c1ccc(C(C)(C)C)cc1 (configuration not stated),21,2,-5,/,-1,79*,94*
O=S(=O)(CS(=O)(=O)c1ccccc1)c1ccccc1,-4,0,2,/,-1,-2,/
O=C(Nc1ccccc1C(=O)O)c1cccc(NC(=O)c2ccccc2Cl)c1,-5,-4,34,211,1,2,/
COc1cccc(NC(=S)NC2CC(C)CC(C)(C)C2)c1 (configuration not stated),/,-3,2,/,0,64*,93*
Nc1cc(S(=O)(=O)Nc2ccccc2Cl)ccc1N1CCCC1,-10,-4,7,125,-2,10,/
